mortality, LC50 and LC90 data for 18 compounds are collected here from ChEMBL document CHEMBL3044558, “Structure-activity relationship development of dihaloaryl triazole compounds as insecticides and acaricides. 1. Phenyl thiophen-2-yl triazoles” (2007).

In test [1] the test system is Bemisia tabaci.
The subject of test [2] is Aphis gossypii.
Test [3] has as its system Heliothis virescens.
Test [4] deals with Tetranychus urticae. As to the kind of experiment: Insecticidal activity against female Tetranychus urticae (two-spotted spider mite) infested cotton leaf disks followed by 2.5 ppm compound spraying after oviposit assessed as insect mortality measured after 6 days post compound application under green house conditions. Conditions: foliar, 144 h. Type of test: functional.
Test [5] relates to Spodoptera exigua.
Test [6] has as its system Trichoplusia ni.
The test system of test [7] is Myzus persicae. As to the kind of experiment: Insecticidal activity against Myzus persicae (green peach aphid) assessed as insect mortality at 50 ppm. In kind it is functional.
Test [8] has as its system Heliothis virescens. Kind of test: Insecticidal activity against Heliothis virescens (tobacco budworm) second-instar larvae infested on 400 ppm compound pre-treated cotton cotyledon disk assessed as insect mortality measured 5 days post compound treatment under green house conditions. In kind it is functional.
For test [9], the system named is Trichoplusia ni. As to the kind of experiment: Insecticidal activity against Trichoplusia ni (cabbage looper) second-instar larvae infested on compound pre-treated cabbage leaf disk assessed as insect mortality measured 5 days post compound treatment under green house conditions. Type of test: functional. Conditions: for LC50: Trichoplusia ni, foliar. Summed up:
(§1)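 Leaf disks treated, air-dried and placed singly in cups. Cotton cotyledon disks each get one second-instar tobacco budworm larva; cabbage leaf disks each get one second-instar cabbage looper larva. Cups are capped and held in a growth chamber at 25 °C, 50-55% RH, 14 h light/10 h dark for 5 days.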

Test [10] has as its system Spodoptera exigua. Kind of test: Insecticidal activity against Spodoptera exigua second-instar larvae feeded on compound treated lepidopteran diet assessed as insect mortality measured 5 days post compound treatment under green house conditions. Type of test: functional. Conditions: for LC50: Spodoptera exigua, 120 h.
Test [11] concerns Bemisia tabaci. As to the kind of experiment: Insecticidal activity against Bemisia tabaci (sweet potato whitefly) second-instar larvae infested five weeks old cotton plants followed by compound 250 ppm compound spraying after insect oviposit assessed as insect mortality measured 13 days post compound treatment under green house conditions. Type of test: functional.
For test [12], the system named is Spodoptera exigua. Kind of test: Insecticidal activity against Spodoptera exigua second-instar larvae feeded on 400 ppm compound treated lepidopteran diet assessed as insect mortality measured 5 days post compound treatment under green house conditions. Type of test: functional. The following applies: at 400 ppm.
Test [13] concerns Heliothis virescens. As to the kind of experiment: Insecticidal activity against Heliothis virescens (tobacco budworm) second-instar larvae infested on compound pre-treated cotton cotyledon disk assessed as insect mortality measured 5 days post compound treatment under green house conditions. Type of test: functional. The following applies: for LC50: Heliothis virescens. Summed up: as §1

The test system of test [14] is Aphis gossypii. As to the kind of experiment: Insecticidal activity against Aphis gossypii (cotton aphid) infested one week old Crookneck squash plants assessed as insect mortality at 50 ppm measured after 3 days post compound application under green house conditions. In kind it is functional. The following applies: 72 h.
The subject of test [15] is Aphis gossypii. Kind of test: Insecticidal activity against Aphis gossypii (cotton aphid) infested one week old Crookneck squash plants assessed as insect mortality at 5 ppm measured after 3 days post compound application under green house conditions. Conditions: 72 h. Type of test: functional.
Test [16] has as its system Trichoplusia ni. Kind of test: Insecticidal activity against Trichoplusia ni (cabbage looper) second-instar larvae infested on 400 ppm compound pre-treated cabbage leaf disk assessed as insect mortality measured 5 days post compound treatment under green house conditions. The following applies: at 400 ppm. Type of test: functional.
Test [17] deals with Aphis gossypii. Kind of test: Insecticidal activity against Aphis gossypii (cotton aphid) infested one week old Crookneck squash plants assessed as insect mortality measured after 3 days post compound application under green house conditions. Type of test: functional. Conditions: for LC50: Aphis gossypii, 72 h.
The test system of test [18] is Tetranychus urticae.
Test [19] concerns Tetranychus urticae. As to the kind of experiment: Insecticidal activity against female Tetranychus urticae (two-spotted spider mite) infested cotton leaf disks followed compound spraying after oviposit assessed as insect mortality measured after 6 days post compound application under green house conditions. Conditions: Tetranychus urticae, foliar, 144 h. In kind it is functional.

≈ marks a conversion by molar mass, not a printed value. Calls of active or inactive are those of the source. The calls are words filed in the database; no cut-off is given here.

The term mortality denotes the percentage killed. On to `Cn1nc(-c2c(F)cccc2Cl)nc1-c1ccc(-c2ccc(C(F)(F)F)cc2)s1`, for which the mortality result in test [1], in test [2], in test [3], in test [5] and in test [6] was “inactive” each time. In test [4], the mortality at 2.5 ppm was determined as 80%.
For orientation: LC50 means the concentration lethal to half of the exposed cells or organisms. With `Cn1nc(-c2c(F)cccc2Cl)nc1-c1ccc(-c2ccc(OC(F)(F)F)cc2)s1`, the LC50 stood at 9.6 µg/mL (≈ 21.2 µM) in test [7], 20.6 µg/mL (≈ 45.4 µM) in test [9], 49.9 µg/mL (≈ 110 µM) in test [10] and 122 µg/mL (≈ 269 µM) in test [13]. Besides, the figures for the mortality in test [8], in [11] and in test [12] were 90%, less than 50% and 70%, respectively. For the same compound, the LC90 in test [9] was 27.7 ppm; in [10], 59.9 ppm. In addition, the mortality at 50 ppm in [14] came out at 90%. The mortality at 2.5 ppm in [4] was determined as 90%. Besides, the mortality entry in test [6] was “inactive”. The mortality at 5 ppm in test [15] amounted to 47%.
Consider `Cc1cc(-c2cccc(OC(F)(F)C(F)Cl)c2)sc1-c1nc(-c2c(F)cccc2Cl)nn1C` (stereo unspecified), for which the LC50 in [7] was 75 µg/mL (≈ 145 µM); in test [9], less than 1.6 µg/mL; in [10], 23.1 µg/mL (≈ 44.7 µM); in test [13] it was 4.38 µg/mL (≈ 8.48 µM). Moreover, the mortality in test [8] is reported as 90%; in test [12], 60%. In addition, the mortality result in test [1] and in [6] was “inactive” each time. Moreover, the LC90 in test [13] was 151 ppm. In addition, the mortality at 50 ppm in [14] was 90%. Further, the mortality at 2.5 ppm in test [4] was found to be 90%. Besides, the mortality at 5 ppm in test [15] came out at 91%.
On to `Cc1c(-c2ccc(OC(F)(F)C(F)Cl)cc2)csc1-c1nc(-c2c(F)cccc2Cl)nn1C` (stereo unspecified), for which the LC50 in test [7] is less than 5 µg/mL; in test [9] it was less than 1.56 µg/mL; in test [10], 1.56 µg/mL (≈ 3.02 µM); in test [13] it was 4.38 µg/mL (≈ 8.48 µM); in [17] it was less than 5 µg/mL. Besides, the mortality in [8] was found to be 90%; in test [11], 90%; in [12], 80%; in test [16], 70%. Besides, in test [14], the mortality at 50 ppm stood at 80%. Besides, in test [4], the mortality at 2.5 ppm turned out to be 90%.
Regarding `Cn1nc(-c2c(F)cccc2Cl)nc1-c1sc(-c2ccc(OC(F)(F)C(F)Cl)cc2)cc1Cl` (stereo unspecified), the median lethal concentration (LC50) in [7] is 78 µg/mL (≈ 145 µM); in test [9] it was less than 1.6 µg/mL; in [10] it was less than 1.6 µg/mL; in test [13], less than 1.6 µg/mL. The mortality in test [8] stood at 90%; in test [12], 60%. The mortality entry in [1] and in [6] was “inactive” throughout. In addition, the mortality at 50 ppm in test [14] stood at 90%. Moreover, the mortality at 2.5 ppm in [4] amounted to 90%. In [15], the mortality at 5 ppm was found to be 72%.
As to `Cn1nc(-c2c(F)cccc2Cl)nc1-c1sc(-c2ccc(OC(F)(F)F)cc2)cc1Cl`, the LC50 in test [7] was 65 µg/mL (≈ 133 µM); in test [9], 4.02 µg/mL (≈ 8.23 µM); in test [10] it was less than 1.6 µg/mL; in test [13] it was 62 µg/mL (≈ 127 µM). Moreover, the mortality is reported as 90% in test [8], 70% in test [12] and 90% in test [16]. In addition, the LC90 in [9] is 69.2 ppm. For the same compound, the mortality entry in test [1] is “inactive”. In test [14], the mortality at 50 ppm was determined as 90%. Also, the mortality at 2.5 ppm in [4] is 90%. In test [15], the mortality at 5 ppm was 80%.
Turning to `Cn1nc(-c2c(F)cccc2Cl)nc1-c1ccc(-c2cccc(C(F)(F)F)c2)s1`, the mortality entry in [1], in [18], in test [2], in test [3], in test [5] and in test [6] was “inactive” each time.
Regarding `Cn1nc(-c2c(F)cccc2Cl)nc1-c1cc(Br)c(-c2ccc(C(F)(F)F)cc2)s1`, the mortality entry in test [1], in test [18], in test [2], in test [3], in [5] and in test [6] was “inactive” in each case.
With `O=[N+]([O-])/N=C1\NCCN1Cc1ccc(Cl)nc1` [IMIDACLOPRID], the LC50 was found to be 1.7 µg/mL (≈ 6.65 µM) in test [7] and 0.05 µg/mL (≈ 0.196 µM) in test [17].
Take `Cn1nc(-c2c(F)cccc2F)nc1-c1ccc(-c2ccc(F)c(F)c2)s1`: the mortality entry in [1], in [18], in [2], in test [3], in [5] and in test [6] was “inactive” throughout.
With `Cn1nc(-c2c(F)cccc2F)nc1-c1ccc(-c2ccc(C(C)(F)F)cc2Cl)s1`, the mortality entry in test [1], in [18], in test [2], in [3], in test [5] and in test [6] was “inactive” in each case.
Turning to `Cc1ccc(-c2ccc(-c3nc(-c4c(F)cccc4Cl)nn3C)s2)cc1`, the mortality in test [11] is listed as less than 50%. Besides, the mortality result in test [18], in test [2], in test [3], in [5] and in test [6] was “inactive” throughout.
For `Cc1c(-c2ccc(OC(F)(F)F)cc2)csc1-c1nc(-c2c(F)cccc2Cl)nn1C`, the median lethal concentration (LC50) was 23.3 µg/mL (≈ 49.8 µM) in test [7]; 15.8 µg/mL (≈ 33.8 µM) in test [9]; 21.9 µg/mL (≈ 46.8 µM) in test [10]; more than 400 µg/mL in test [13]; 0.07 µg/mL (≈ 0.15 µM) in test [17]. Moreover, the mortality in [8], in test [11], in [12] and in [16] was 90% in each case. The mortality at 50 ppm in [14] was determined as 90%. Besides, the mortality at 2.5 ppm in test [4] was found to be 90%. Moreover, the LC90 in test [17] is 22.2 ppm.
For the compound `Cc1cc(-c2ccc(OC(F)(F)C(F)Br)cc2)sc1-c1nc(-c2c(F)cccc2Cl)nn1C` (stereo unspecified), the 50% lethal concentration (LC50) in test [7] is 62 µg/mL (≈ 111 µM); in test [9] it was less than 1.6 µg/mL; in test [10] it was 2.17 µg/mL (≈ 3.87 µM); in [13] it was 3.93 µg/mL (≈ 7.01 µM). The figures for the mortality in test [8], in test [12] and in [16] were 90%, 70% and less than 50%, respectively. In addition, the mortality result in test [1] is “inactive”. In addition, in test [14], the mortality at 50 ppm was determined as 90%. For the same compound, the mortality at 2.5 ppm in [4] was determined as 90%. Further, in [15], the mortality at 5 ppm is 89%.
`Cn1nc(-c2c(F)cccc2Cl)nc1-c1sc(-c2ccc(OC(F)(F)C(F)Br)cc2)cc1Cl` (stereo unspecified): the median lethal concentration (LC50) in test [7] was 70 µg/mL (≈ 120 µM); in [9] it was less than 1.6 µg/mL; in test [10], less than 1.6 µg/mL; in test [13], 53.7 µg/mL (≈ 92.4 µM). For the same compound, the mortality came out at 90% in test [8], 50% in test [12] and 70% in test [16]. In test [1], the mortality entry is “inactive”. The mortality at 50 ppm in test [14] amounted to 90%. The mortality at 2.5 ppm in test [4] amounted to 90%. In [15], the mortality at 5 ppm was determined as 54%.
Consider `Cc1c(Br)csc1-c1nc(-c2c(F)cccc2Cl)nn1C`, for which the figures for the LC50 in test [7], in test [19] and in test [17] were 0.8 µg/mL (≈ 2.07 µM), 0.29 µg/mL (≈ 0.75 µM) and 0.7 µg/mL (≈ 1.81 µM), respectively.
For `Cc1cc(-c2ccc(Cl)c(F)c2)sc1-c1nc(-c2c(F)cccc2Cl)nn1C`, the median lethal concentration (LC50) was found to be 89 µg/mL (≈ 204 µM) in test [7]; 30.2 µg/mL (≈ 69.2 µM) in [9]; 65 µg/mL (≈ 149 µM) in test [10]; 19.4 µg/mL (≈ 44.5 µM) in test [13]; 0.923 µg/mL (≈ 2.12 µM) in test [17]. The mortality in [8], in test [12] and in test [16] was 90% in each case. The LC90 in test [9] was found to be 40.3 ppm; in test [10], 323 ppm; in [17], 933 ppm. The mortality result in test [1] was “inactive”. In addition, in [14], the mortality at 50 ppm came to 80%. Further, in [4], the mortality at 2.5 ppm is 90%.
For `CC1(C)C(C=C(Cl)Cl)C1C(=O)OC(C#N)c1cccc(Oc2ccccc2)c1` (stereo not drawn) [ALPHA-CYPERMETHRIN], the median lethal concentration (LC50) is 0.6 µg/mL (≈ 1.44 µM) in test [9], 1.6 µg/mL (≈ 3.84 µM) in test [10] and 1.3 µg/mL (≈ 3.12 µM) in test [13].
